Laboratory results published in ChEMBL document CHEMBL1152379, “Synthesis and evaluation of 3''- and 4''-deoxy and -fluoro analogs of the immunostimulatory glycolipid, KRN7000” (Bioorg Med Chem Lett, 2009).

Experiments:
Type in all cases: functional, cell-based
iNKT [1] = test: Immunostimulatory activity in iNKT hybridoma 1.2 cells expressing TCR Vbeta8.2 assessed as IL2 level by ELISA
Procedure, shortened: (§1)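 Glycolipid pulsed at indicated amounts onto 1 × 10^5 A20 B lymphoma cells transfected to overexpress mouse CD1d, overnight. APCs washed, then cocultured with 2 × 10^5 Vα14 iNKT hybridoma cells (2H4 Vβ7, 1.2 Vβ8.2, 1.4 Vβ10) overnight. Supernatant IL-2 measured by ELISA as TCR-recognition readout. Dose-response curves, representative of three similar experiments.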

iNKT [2] = test: Immunostimulatory activity in iNKT hybridoma 2H4 cells expressing TCR Vbeta7 assessed as IL2 level by ELISA; procedure, shortened: as §1
iNKT [3] = test: Immunostimulatory activity in iNKT hybridoma 1.4 cells expressing TCR Vbeta10 assessed as IL2 level by ELISA; procedure, shortened: as §1

Row | Compound | Activity (iNKT [1]) | Activity (iNKT [2]) | Activity (iNKT [3])
1 | CCCCCCCCCCCCCCCCCCCCCCCCCC(=O)N[C@@H](CO[C@H]1O[C@H](CO)C[C@H](O)[C@H]1O)[C@H](O)CCCCCCCCCCCCCCC | Dose-dependent effect | Dose-dependent effect | –
2 | CCCCCCCCCCCCCCCCCCCCCCCCCC(=O)N[C@@H](CO[C@H]1O[C@H](CO)[C@H](F)[C@H](O)[C@H]1O)[C@H](O)CCCCCCCCCCCCCCC | Dose-dependent effect | Dose-dependent effect | Dose-dependent effect
3 | CCCCCCCCCCCCCCCCCCCCCCCCCC(=O)N[C@@H](CO[C@H]1O[C@H](CO)[C@H](O)[C@H](O)[C@H]1O)[C@H](O)[C@H](O)CCCCCCCCCCCCCC | Dose-dependent effect | Dose-dependent effect | Dose-dependent effect
4 | CCCCCCCCCCCCCCCCCCCCCCCCCC(=O)N[C@@H](CO[C@H]1O[C@H](CO)[C@H](O)[C@H](O)[C@H]1O)[C@H](O)CCCCCCCCCCCCCCC | Dose-dependent effect | Dose-dependent effect | Dose-dependent effect
5 | CCCCCCCCCCCCCCCCCCCCCCCCCC(=O)N[C@@H](CO[C@H]1O[C@H](CO)[C@H](O)[C@H](F)[C@H]1O)[C@H](O)CCCCCCCCCCCCCCC | Dose-dependent effect | Dose-dependent effect | –
6 | CCCCCCCCCCCCCCCCCCCCCCCCCC(=O)N[C@@H](CO[C@H]1O[C@H](CO)[C@H](O)C[C@H]1O)[C@H](O)CCCCCCCCCCCCCCC | Dose-dependent effect | Dose-dependent effect | –
